Paper PMC4031611 (Nature chemistry, 2014)
Peptide text beside a SMILES is read from it. * marks the point of attachment. Cbz = O=C(OCc1ccccc1)*; CH2F = FC*

Key:
[1] = target: T1, recombinant human caspase-3 (Homo sapiens, UniProt P42574); test: Caspase-3-mediated macrocyclization in vitro, HPLC assay; format: biochemical; conditions: probe 25 μM, caspase-3 4.9 × 10^−3 U/ml, 37 °C
T1 sequence (P42574 29-175 limits assumed): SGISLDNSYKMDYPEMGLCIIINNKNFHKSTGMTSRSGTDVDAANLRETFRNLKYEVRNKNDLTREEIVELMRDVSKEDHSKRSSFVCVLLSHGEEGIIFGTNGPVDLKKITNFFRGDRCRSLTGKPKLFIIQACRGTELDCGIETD
T1 sequence (P42574 176-277 limits assumed): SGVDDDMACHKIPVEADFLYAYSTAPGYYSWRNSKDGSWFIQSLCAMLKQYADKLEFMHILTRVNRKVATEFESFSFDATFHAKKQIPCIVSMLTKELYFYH

[2] = system: STS-induced apoptotic HeLa cells; test: Flow cytometry of STS-induced apoptotic HeLa cells labelled with probe; format: cell-based, human
In short: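 HeLa cells made apoptotic with staurosporine, or left viable, then incubated with probe (2 μM), with or without Z-VAD-fmk pretreatment (50 μM). Co-stained with a fluorescent caspase inhibitor (FLICA) as the apoptosis marker. Flow cytometry gated into four quadrants by FLICA and Cy5.5 positivity; Cy5.5 fluorescence compared between apoptotic and viable cells.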

[3] = system: STS-induced apoptotic HeLa cells; test: Epifluorescence microscopy of STS-treated HeLa cells; format: cell-based, human; conditions: for cell labeling efficiency: then C-SNAF 2 µM 24 h, HeLa
DOX-treated HeLa cells = test: Epifluorescence microscopy of DOX-treated HeLa cells; format: cell-based, human; conditions: for cell labeling efficiency: 24 h, HeLa
[4] = system: lysate of apoptotic HeLa cells; test: HPLC analysis of C-SNAF reaction in apoptotic cell lysate; format: cell-based, human; conditions: C-SNAF 5 μM, overnight, 37 °C
[5] = system: lysate of apoptotic MDA-MB-231 cells; test: as above; format: cell-based, human; conditions: C-SNAF 5 μM, overnight, 37 °C
[6] = Blood circulation and biodistribution in healthy nude mice; format: in vivo, mouse; conditions: 5 nmol i.v.
[7] = Stability in mouse serum by HPLC; format: in vitro ADME
[8] = system: subcutaneous HeLa tumors in female nude mice; test: In vivo fluorescence imaging of DOX-induced tumor apoptosis; set-up: species or system mouse
In short: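 HeLa s.c. xenografts in female nu/nu mice given DOX 8 mg/kg or saline i.v. every 4 days, three times. Two days after the last dose, probe (5 nmol in saline) given i.v. and imaging started immediately: hyperspectral imager, 635±25 nm excitation, 675 nm long-pass emission, 670–900 nm collected. Cy5.5 unmixed from autofluorescence; tumor ROI intensity expressed as percent difference from saline group. Same animals also imaged after a single DOX dose.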

HeLa tumor lysates = test: HPLC analysis of C-SNAF reaction in tumor lysates; format: in vivo, mouse; conditions: C-SNAF 5 μM, 24 h incubation with tumor lysate, 675 nm
[9] = system: caspase-3/7 activity in HeLa tumor lysates; test: Caspase-Glo 3/7 assay in tumor lysates; format: in vivo, mouse; conditions: 3X DOX 8 mg/kg i.v., Caspase-Glo 3/7, n = 4
HeLa tumor xenograft = test: Chemotherapy mouse model, tumor size; format: in vivo
In short: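 Female nu/nu mice, 6 weeks old, given 2 million HeLa cells s.c. in the shoulders in 50% Matrigel/supplemented DMEM. Tumors grown to 0.7–0.9 cm on one aspect (about 10–15 days), then given DOX 8 mg/kg or saline i.v. every 4 days, three times. Body weight and caliper width/length recorded every other day; volume = (length × width²)/2.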

CCSSC[C@@H](NC(=O)[C@H](CC(=O)O)NC(=O)[C@@H](NC(=O)[C@H](CCC(=O)O)NC(=O)[C@H](CC(=O)O)NC(C)=O)C(C)C)C(=O)N[C@@H](CCCCNC(=O)CCCCCN1C(=CC=CC=CC2=[N+](CC)c3ccc4c(S(=O)(=O)[O-])cc(S(=O)(=O)O)cc4c3C2(C)C)C(C)(C)c2c1ccc1c(S(=O)(=O)O)cc(S(=O)(=O)O)cc21)C(=O)Nc1ccc2nc(C3=N[C@@H](C(=O)NCCCOc4ccc5nc(C#N)ccc5c4)CS3)sc2c1 [C-SNAF]
conversion to C-SNAF-cycl after 6 h [1]: nearly completely converted to C-SNAF-cycl
uptake in untreated viable HeLa cells ([2]; probe 2 μM, 24 h, Cy5.5 fluorescence): low uptake
increase in Cy5.5 fluorescence of FLICA-positive apoptotic cells relative to viable cells ([2]; probe 2 μM, 24 h, STS 2 μM 4 h, HeLa): ~13 fold
cell labeling efficiency ([3]; STS 0.5 μM 4 h): 23%
cell labeling efficiency ([3]; STS 2 μM 4 h): 90%
enhancement in cell labeling efficiency ([3]; STS 0.5 to 2 μM): approximately 4 fold
labeling of apoptotic cells (fluorescence microscopy, words) ([3]; probe 2 µM, 24 h, STS-treated HeLa cells): Efficient labeling
cell labeling efficiency (DOX-treated HeLa cells; DOX 1 μM co-incubated with C-SNAF 2 µM): 9%
cell labeling efficiency (DOX-treated HeLa cells; DOX 5 μM co-incubated with C-SNAF 2 µM): 92%
enhancement in cell labeling efficiency (DOX-treated HeLa cells; DOX 1 to 5 μM): approximately 10 fold
conversion of C-SNAF to C-SNAF-cycl [4]: more than 90%
conversion of C-SNAF to C-SNAF-cycl [5]: more than 90%
time of nearly complete elimination from the body [6]: ≤ 12 h
blood half-life ([6]; Cy5.5 fluorescence of blood, n = 5): 1.0 ± 0.45 h
half-life [7]: > 360 min
increase in tumor fluorescence signal, DOX-treated compared to saline-treated mice ([8]; 5 nmol i.v., 3X DOX 8 mg/kg, by 4 h, n = 5): 1.6 fold
time of maximum tumor fluorescence after administration ([8]; 5 nmol i.v., n = 5): 1 h
tumor fluorescence relative to saline-treated mice ([8]; after single dose of DOX (1X DOX), 2 h after C-SNAF, n = 4): moderate increase in tumor fluorescence
tumor fluorescence relative to saline and 1X DOX ([8]; after third round of DOX, same animals, n = 4): significant fluorescence enhancement
amount of C-SNAF-cycl in DOX-treated relative to saline-treated tumor lysates (HPLC) (HeLa tumor lysates): significantly greater amount of C-SNAF-cycl

COC(=O)C[C@H](NC(=O)[C@H](C)NC(=O)[C@@H](NC(=O)OCc1ccccc1)C(C)C)C(=O)CF [Z-VAD-fmk, reference compound] (Cbz-Val-Ala-Asp(OMe)-CH2F)
effect of caspase inhibitor on labeling by C-SNAF ([2]; Z-VAD-fmk 50 μM, 30 min before C-SNAF 2 μM, STS-treated HeLa): abrogated

COc1cccc2c1C(=O)c1c(O)c3c(c(O)c1C2=O)C[C@@](O)(C(=O)CO)C[C@@H]3O[C@H]1C[C@H](N)[C@H](O)[C@H](C)O1 [DOX, doxorubicin]
increase in caspase-3/7 activity, DOX-treated relative to saline-treated tumors [9]: 1.9 fold
tumor size change (HeLa tumor xenograft; following 1X DOX 8 mg/kg i.v.): no significant size difference
tumor size change (HeLa tumor xenograft; following the third round of DOX 8 mg/kg i.v.): significant size reduction
